{"data": "Measurements collected from several papers", "note": "Each line is one published result; the experiments were not run side by side."}
{"SMILES": "O=C(O)c1cn(C2CC2)c2cc(N3CCNCC3)c(F)cc2c1=O", "tested on": "Mycobacterium kansasii", "assay": "microbial growth, broth dilution", "system": "DSM44162", "setting": "7 days", "endpoint": "MIC", "result": "1 µg/mL"}
{"SMILES": "O=C(O)c1cn(C2CC2)c2cc(N3CCNCC3)c(F)cc2c1=O", "tested on": "Acinetobacter baumannii", "assay": "microbial growth, broth dilution", "system": "ATCC19606", "endpoint": "MIC", "result": "2 µM"}
{"SMILES": "Cc1[nH]c(C(=O)Nc2ccc(C(=O)NCc3n[nH]c(=O)o3)cc2N2CCNCC2)c(Cl)c1Cl.Cl", "tested on": "Acinetobacter baumannii", "assay": "microbial growth, broth dilution", "system": "ATCC19606", "endpoint": "MIC", "result": "> 32 µg/mL"}
{"SMILES": "C=CC(=O)NC1CCN(c2ncc3ncnc(Nc4ccc(Oc5ccc6c(c5)ncn6C)c(C)c4)c3n2)CC1", "tested on": "Capan-2", "assay": "cell growth or viability", "endpoint": "EC50", "result": "36.1 nM"}
{"SMILES": "Cc1nc(Nc2ccc3c(c2)CC(=O)N3)c2ccccc2n1", "tested on": "B16", "assay": "cell growth or viability, MTT", "endpoint": "IC50", "result": "3130 nM"}
{"SMILES": "Cl.N[C@H]1CCN(c2cc(C(=O)NCC(=O)O)ccc2NC(=O)c2cc(Br)c(Br)[nH]2)C1", "tested on": "Acinetobacter baumannii", "assay": "microbial growth, broth dilution", "system": "ATCC19606", "endpoint": "MIC", "result": "> 32 µg/mL"}
{"SMILES": "COc1cc2ncnc(Nc3ccc4c(c3)/C(=C/c3ccccc3)C(=O)N4C)c2cc1OC", "tested on": "B16", "assay": "cell growth or viability, MTT", "endpoint": "IC50", "result": "1530 nM"}
{"SMILES": "NNC(=O)c1ccncc1", "tested on": "Mycobacterium kansasii", "assay": "microbial growth, broth dilution", "system": "DSM44162", "setting": "7 days", "endpoint": "MIC", "result": "4 µg/mL"}
{"SMILES": "O=C(O)c1cn(C2CC2)c2cc(N3CCNCC3)c(F)cc2c1=O", "tested on": "Acinetobacter baumannii", "assay": "microbial growth", "system": "ATCC19606", "endpoint": "MIC", "result": "8 µM"}
{"SMILES": "Cc1nc(N(Cc2ccccc2)c2ccc3c(c2)/C(=C/c2ccccc2)C(=O)N3Cc2ccccc2)c2ccccc2n1 (mixture of isomers)", "tested on": "B16", "assay": "cell growth or viability, MTT", "endpoint": "IC50", "result": "200 nM"}
